The list is not random: actives were taken first. Their share in the collection is about 1.1%.
Yeast growth tox – Inhibitors of S. cerevisiae growth, toxicity. 30,000 compounds, 0.3% hits. S. cerevisiae wild-type growth, A595 turbidity, 16 h. AID 685. growth inhibition, % at 25 µM (by protocol);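 active = mutant and wild-type yeast strains alike exhibit over 30% growth inhibition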;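 note: 0% = untreated cell controls and 100% = YPD media blanks without cells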
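System: S. cerevisiae wild-type or eIF2Bepsilon-R284H mutant strain; times: 16 h growth with compound, 30 °C; signal: absorbance at 595 nm (turbidity); measure: growth inhibition (%) versus cell controls and blanks; compound: 25 µM single dose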
Yeast eIF2B – modulators of yeast eIF2B activity; 27,000 compounds, 0.91% hits; S. cerevisiae eIF2B-epsilon R284H, GCN4-lacZ luminescence; inhibition, % at 25 µM (by protocol); AID 688;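 active = mutant luminescence inhibited past about 50% while wild type luminescence and mutant growth stay under set limits, limit read from the data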
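Material: yeast eIF2B-epsilon R284H mutant carrying GCN4–beta-galactosidase fusion. Medium: YPD yeast growth medium. Incubation: 16 h growth with compound at 30 °C, 90 min Beta-Glo step. Signal: Beta-Glo luminescence plus absorbance at 595 nm. Evaluation: % inhibition of reporter signal and growth versus controls. Doses: 25 µM single dose.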
* = called active by the depositor; nt = no result shown.

SMILES	Yeast growth tox	Yeast eIF2B
CC1CN(C(=O)C(c2ccccc2)c2ccccc2)CC(C)O1 (stereo not drawn)	18	-6
CCc1nc(N2CCOCC2)c(C#N)c2c1CCCC2	10	-3
CCOCCCNS(=O)(=O)c1ccc(-n2cnnn2)c(OC)c1	0	nt
Cc1ccc(CNC(=O)CCS(=O)(=O)c2cccc3nonc23)cc1	14	6
CNC(=O)CCn1nc(-c2ccccc2)c2ccccc2c1=O	-4	59*
COc1ccc2c(c1)CCc1c(C(=O)N3CC4(C)CC3CC(C)(C)C4)noc1-2 (stereo not drawn)	-3	71*
CC(NC(=O)CSc1nc2ccccc2c(=O)n1CCCO)c1ccccc1 (stereo not drawn)	8	53*
C=CCOC(=O)C1=C(C)NC(SC)=C(C#N)C1c1cccs1 (stereo not drawn)	9	10
N/C(Cc1ccc(Cl)cc1)=N\OC(=O)c1ccccc1	71*	0
COC(=O)CSc1nc(-c2cccs2)ccc1C#N	nt	26
Cc1cnc(NC(=O)CN(C)S(=O)(=O)c2ccc(Cl)cc2)s1	-13	54*
CC(C)c1ccc(CN2CC(C(=O)O)CC2=O)cc1 (stereo not drawn)	24	nt
Cc1cc(/N=C/C=C2\N(C)c3ccccc3C2(C)C)n(CCC#N)n1	0	38
CC(=O)Oc1ccc(N(C(C)=O)S(=O)(=O)c2cccs2)c2ccccc12	21	15
COC(=O)c1cc2nc(-c3ccc(OC)cc3)cc(C(F)(F)F)n2n1	-17	-11
COc1ccc2c(c1)CCc1c(C(=O)N3CCCc4ccccc43)noc1-2	-10	36
O=C(NC1CCCC1)C(c1ccccc1)N(Cc1ccco1)C(=O)Cc1cccs1 (stereo not drawn)	0	57*
C=CCn1c(SCC(=O)OCC)nc2cc(C(=O)NCc3ccco3)ccc2c1=O	17	nt
C1CN(CC23CC4CC(CC(C4)C2)C3)CCO1	19	30
O=C(O)c1ccc(CSc2n[nH]c(-c3ccco3)n2)cc1	-13	67*
CC(C)c1nnc(NC(=O)CC(=O)Nc2ccccc2C(=O)O)s1	-18	35
C=CCN(C(=O)CCC(=O)O)C1CC(=O)N(c2ccc(OC)cc2)C1=O (stereo not drawn)	nt	50*
CC1(C)Cc2c(sc3c4nnnn4c4nnnn4c23)CO1	9	10
CCOc1ccc(C(=O)N2CCSC2=S)cc1	-19	15
COc1ccc(S(=O)(=O)CCC(=O)N2c3ccccc3CC2C)cc1 (stereo not drawn)	-4	56*
SMILES	Yeast growth tox	Yeast eIF2B
COC(=O)c1cccc(NC(=O)c2ccc(S(=O)(=O)N3CCN(C)CC3)cc2)c1	1	59*
O=C(Nc1ccncc1)c1cc2ccccc2oc1=O	9	50*
COC(=O)COc1ccc(S(=O)(=O)NCc2ccco2)cc1Cl	13	10
Nc1ccccc1N1CCN(C(=O)c2ccccc2)CC1	9	10
CCOCC(=O)Nc1ccc(F)c(F)c1	0	12
COCC(=O)Nc1ccc(Nc2ccccc2)cc1	31*	-9
COc1ccc(C(C)=O)cc1CSCCC#N	6	19
Cc1ccc(Cn2nnnc2CN2CCC(O)(c3ccc(F)cc3)CC2)cc1	2	69*
Cc1ccc(C(=O)CSc2nnnn2C(C)C)c(C)c1	14	31
CCOc1ccc(-c2[nH]ncc2Oc2cccc(OC)c2)c(O)c1	6	-1
CCOC(=O)Cn1c2ccc(OC)cc2c2nc3ccccc3nc21	-6	33
Cc1cccc(C)c1NC(=O)CSc1nc(-c2ccco2)cc(C(F)(F)F)n1	-11	17
COC(=O)c1cc(OC)c(OC)cc1NC(=O)c1ccc(C)o1	10	10
CSc1cccc(-n2cc(-c3ccc4c(c3)OCO4)[nH]c2=O)c1	16	nt
CC(C)(C)OCC(NC(=O)C(CC(N)=O)NC(=O)OC(C)(C)C)C(=O)OC(C)(C)C (stereo not drawn)	20	1
CC1C/C(=N/O)C(C)CN1 (stereo not drawn)	2	nt
Cc1csc(NC(=O)c2cccn2C)n1	-4	51*
CN(Cc1c(F)cccc1Cl)c1ccc(S(=O)(=O)N2CCOCC2)cn1	-5	57*
CC(=O)N=c1cccc(NC(C)=O)n1O	41	26
CN1C(=O)NC(c2ccccc2)C2=C1CN(c1cccc(C(F)(F)F)c1)C2=O (stereo not drawn)	1	52*
Cc1ccc(N(C)C(=O)N2CCN(S(=O)(=O)c3c(C)cc(C)cc3C)CC2)cc1	10	16
O=C(c1ccc([N+](=O)[O-])cc1)N(Cc1ccc(Br)cc1)N1C(=O)CCCC1=O	-14	6
CCCc1ccc(Oc2c(-c3ccc(O)c(C)c3O)n[nH]c2C)cc1	81*	-32

Screens (PubChem BioAssay)
